Laboratory results published in ChEMBL document CHEMBL4330057, “Second generation of diazachrysenes: Protection of Ebola virus infected mice and mechanism of action” (Eur J Med Chem, 2019).
Activity calls are given as the source filed them. No cut-off for these calls is given here.

Columns and labels:
Ebolavirus [1] = experiment: Antiviral activity against Ebolavirus H. sapiens-wt/1995/Kikwit-9510621 infected in human HeLa cells assessed as inhibition of viral infection at 2 uM treated simultaneously with viral infection and measured after 24 hrs by EboV GP immunostaining based high content imaging analysis; format: functional, organism-based
[2] = Toxicity in 6 hrs post fertilized zebrafish embryo assessed as lethal effect on somite formation up to 50 uM up to 120 hrs post fertilization by inverted microscopic method; parameters: species or system Danio rerio; settings: in vivo
[3] = Toxicity in 6 hrs post fertilized zebrafish embryo assessed as lethal effect on heart beat up to 50 uM up to 120 hrs post fertilization by inverted microscopic method; format: tissue-based, Danio rerio; settings: in vivo
[4] = Selectivity index, ratio of LC50 for toxicity in transgenic zebrafish embryo assessed as mortality to EC50 for Ebolavirus H. sapiens-wt/1995/Kikwit-9510621; settings: read-out: Selectivity Index
[5] = Toxicity in 6 hrs post fertilized zebrafish embryo assessed as teratogenic effect by measuring malformation of sacculi/otoliths up to 50 uM up to 120 hrs post fertilization by inverted microscopic method; parameters: species or system Danio rerio; settings: in vivo
[6] = Toxicity in 6 hrs post fertilized zebrafish embryo assessed as teratogenic effect by measuring effect on blood circulation up to 50 uM up to 120 hrs post fertilization by inverted microscopic method; parameters: species or system Danio rerio; settings: in vivo
[7] = Toxicity in 6 hrs post fertilized zebrafish embryo assessed as teratogenic effect by measuring yolk absorption up to 50 uM up to 120 hrs post fertilization by inverted microscopic method; parameters: species or system Danio rerio; settings: in vivo
[8] = Binding affinity to AGP (unknown origin) at compound to protein molar ratio of 1:20 after 10 mins by fluorescence spectral analysis; format: ADME; settings: human, isolated protein
In short: (§1)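 Protein fluorescence spectra recorded while compound was added in increasing amounts. Stern-Volmer binding constant (KSV) derived from the fluorescence change.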

[9] = target: Cathepsin B (Homo sapiens) (UniProt P07858); experiment: Inhibition of cathepsin B activity in human HeLa cells at 2 uM after 12 hrs by magic red substrate based fluorescence assay; format: cell-based
In short: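 HeLa cells were exposed to compound for 12 h, then given the Magic Red cathepsin B peptide reporter, washed, and imaged at Ex/Em 590/630. Total intensity and average area of red fluorescence were scored by high-content analysis. Eight wells per point, about 3000 cells/well, mean ± SD, three independent experiments.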

[10] = Cytotoxicity against human HeLa cells after 2 hrs by high content imaging analysis; format: cell-based
HeLa [11] = experiment: Inhibition of lysosome fusion with autophagosome in human HeLa cells harboring GFP-LC3 assessed as increase in GFP-LC3-2 clustering at 2 uM after 4 hrs; format: functional, cell-based
In short: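 HeLa cells stably expressing GFP-LC3 were treated with compound for 4 h, then imaged. Total GFP clusters per cell were counted. Eight-well replicates, about 500 cells/well, mean ± SD, three independent experiments.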

HeLa [12] = experiment: Induction of lysosomotropism in human HeLa cells infected with Ebolavirus assessed as dense clustering in perinuclear region at 2 uM for 2 hrs by acridine orange staining based assay; format: functional, cell-based
In short: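 HeLa cells pretreated 2 h, then acridine orange for 30 min, washed and imaged. Total intensity and average area of acridine orange fluorescence quantified by high-content imaging. Mean ± SD of 8 wells, about 3000 cells each, three independent experiments.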

[13] = Toxicity in 6 hrs post fertilized zebrafish embryo assessed as teratogenic effect by measuring growth retardation up to 50 uM up to 120 hrs post fertilization by inverted microscopic method; parameters: species or system Danio rerio; settings: in vivo
HeLa [14] = experiment: Inhibition of lysosome fusion with autophagosome in human HeLa cells harboring GFP-LC3 assessed as increase in GFP-LC3-2 clustering up to 50 uM after 6 hrs by Western blot analysis; format: functional, cell-based
In short: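 HeLa cells were exposed to compound for 6 h, then lysed and analysed by Western blot.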

[15] = Toxicity in 6 hrs post fertilized zebrafish embryo assessed as mortality up to 120 hrs post fertilization; parameters: species or system Danio rerio; settings: in vivo
[16] = Toxicity in 6 hrs post fertilized zebrafish embryo assessed as teratogenic effect by measuring malformation of notochord up to 50 uM up to 120 hrs post fertilization by inverted microscopic method; format: tissue-based, Danio rerio; settings: in vivo
[17] = Toxicity in 6 hrs post fertilized zebrafish embryo assessed as teratogenic effect by measuring liver morphology and color up to 50 uM up to 120 hrs post fertilization by inverted microscopic method; format: tissue-based, Danio rerio; settings: in vivo
HeLa [18] = experiment: Induction of lysosomotropism in human HeLa cells infected with Ebolavirus assessed as increase in red fluorescence at 2 uM for 2 hrs by acridine orange staining based assay; format: functional, cell-based
In short: (§2)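 HeLa cells were pretreated with compound for 2 h, then given acridine orange for 30 min and washed. Red AO fluorescence in acidic compartments was imaged, and total intensity and average area were scored by high-content imaging. Eight wells per point, about 3000 cells/well, mean ± SD, representative of three independent experiments.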

[19] = Selectivity index, ratio of toxic concentration for hepatotoxicity in transgenic l-fabp:EGFP zebrafish embryo to EC50 for Ebolavirus H. sapiens-wt/1995/Kikwit-9510621; format: toxicity; settings: read-out: Selectivity Index
[20] = Selectivity index, ratio of CC50 for HFF to EC50 for Ebolavirus H. sapiens-wt/1995/Kikwit-9510621 infected in human HeLa cells; format: toxicity, cell-based; settings: read-out: Ratio CC50/EC50
[21] = Cytotoxicity against HFF after 2 hrs by high content imaging analysis; format: cell-based; settings: human, HFF cells
Ebolavirus [22] = experiment: Antiviral activity against Ebolavirus H. sapiens-wt/1995/Kikwit-9510621 infected in human HeLa cells assessed as inhibition of viral infection at 2 uM pretreated for 2 hrs followed by viral infection and measured after 24 hrs by EboV GP immunostaining based high content imaging analysis; format: functional, organism-based
HeLa [23] = experiment: Cytotoxicity against human HeLa cells at 50 uM after 2 hrs; format: cell-based
Ebolavirus [24] = experiment: Antiviral activity against Ebolavirus H. sapiens-wt/1995/Kikwit-9510621 infected in human HeLa cells assessed as inhibition of viral infection at 2 uM treated for 2 hrs after viral infection and measured after 24 hrs by EboV GP immunostaining based high content imaging analysis; format: functional, organism-based
[25] = Toxicity in 6 hrs post fertilized zebrafish embryo assessed as teratogenic effect by measuring scoliosis up to 50 uM up to 120 hrs post fertilization by inverted microscopic method; parameters: species or system Danio rerio; settings: in vivo
HeLa [26] = experiment: Induction of lysosomotropism in human HeLa cells infected with Ebolavirus assessed as expansion of acid compartments at 2 uM for 2 hrs by acridine orange staining based assay; format: functional, cell-based; in short: as §2
Albumin = Albumin (Homo sapiens, UniProt P02768); experiment: Binding affinity to human serum albumin at compound to protein molar ratio of 1:20 after 10 mins by fluorescence spectral analysis; format: ADME; settings: isolated protein; in short: as §1
[27] = target: Procathepsin L (Homo sapiens) (UniProt P07711); experiment: Inhibition of cathepsin L activity in human HeLa cells at 2 uM after 6 hrs by HCA; format: cell-based
[28] = Toxicity in 6 hrs post fertilized zebrafish embryo assessed as teratogenic effect by measuring malformation of head up to 50 uM up to 120 hrs post fertilization by inverted microscopic method; format: tissue-based, Danio rerio; settings: in vivo
[29] = Toxicity in 6 hrs post fertilized zebrafish embryo assessed as teratogenic effect by measuring effect on heart beat frequency up to 50 uM up to 120 hrs post fertilization by inverted microscopic method; parameters: species or system Danio rerio; settings: in vivo
[30] = Toxicity in 6 hrs post fertilized zebrafish embryo assessed as tail detachment up to 50 uM up to 120 hrs post fertilization by inverted microscopic method; parameters: species or system Danio rerio; settings: in vivo

Sequence of Procathepsin L (Homo sapiens) (P07711 114-333 limits assumed): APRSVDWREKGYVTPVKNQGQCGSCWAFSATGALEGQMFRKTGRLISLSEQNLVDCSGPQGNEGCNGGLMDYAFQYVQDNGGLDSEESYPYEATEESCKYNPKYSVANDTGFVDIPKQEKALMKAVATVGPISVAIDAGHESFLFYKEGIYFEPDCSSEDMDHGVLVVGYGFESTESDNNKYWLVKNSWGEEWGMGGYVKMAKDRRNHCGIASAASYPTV
Sequence of Albumin (P02768 whole entry): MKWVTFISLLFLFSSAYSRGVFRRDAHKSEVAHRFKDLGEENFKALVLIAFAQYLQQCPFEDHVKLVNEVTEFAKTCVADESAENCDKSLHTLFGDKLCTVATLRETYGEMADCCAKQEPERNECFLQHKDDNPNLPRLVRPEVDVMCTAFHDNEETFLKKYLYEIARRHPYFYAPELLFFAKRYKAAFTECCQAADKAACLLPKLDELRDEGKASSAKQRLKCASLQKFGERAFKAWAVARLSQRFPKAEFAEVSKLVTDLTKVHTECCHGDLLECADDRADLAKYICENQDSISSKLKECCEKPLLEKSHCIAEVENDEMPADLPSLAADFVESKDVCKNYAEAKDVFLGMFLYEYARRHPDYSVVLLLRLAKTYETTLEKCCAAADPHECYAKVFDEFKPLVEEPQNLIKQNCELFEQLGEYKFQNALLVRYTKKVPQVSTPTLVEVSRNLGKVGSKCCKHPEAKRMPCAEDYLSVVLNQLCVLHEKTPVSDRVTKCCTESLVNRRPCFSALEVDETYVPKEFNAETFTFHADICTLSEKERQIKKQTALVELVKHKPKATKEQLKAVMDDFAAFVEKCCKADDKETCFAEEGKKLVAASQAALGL

Row | SMILES | Activity (Ebolavirus [1]) | Activity [2] | Activity [3] | selectivity ratio [4] | Activity [5] | Activity [6] | Activity [7] | KSV [8] | inhibition [9] | CC50 at 2 h [10] | inhibition (HeLa [11]) | Activity (HeLa [12]) | Activity [13] | inhibition (HeLa [14]) | Activity [15] | LC50 [15] | Activity [16] | Activity [17] | Activity (HeLa [18]) | selectivity ratio [19] | other results
1 | Cl.Cl.Cl.Cl.c1cc(NCCN2CCOCC2)c2ccc3c(ccc4c(NCCN5CCOCC5)ccnc43)c2n1 | Active | Non-Toxic | Non-Toxic | 70 to 100 | Non-Toxic | Non-Toxic | Non-Toxic | 8.12 ×10⁴ /M | Active | > 20 µM | Active | Active | Non-Toxic | Active | Dose-dependent effect | 72.1 µM | Non-Toxic | Non-Toxic | inactive | 103 | selectivity ratio [20]: > 36.5; CC50 at 2 h [21]: > 20 µM; Activity (Ebolavirus [22]): Active; Activity (HeLa [23]): Toxic; Activity (Ebolavirus [24]): inactive; Activity [25]: Non-Toxic; Activity (HeLa [26]): Active; KSV (Albumin): 1.13 ×10⁵ /M; inhibition [27]: Active; Activity [28]: Non-Toxic; Activity [29]: Non-Toxic; Activity [30]: Non-Toxic
2 | Cl.Cl.Cl.Cl.c1cc(NCCCCN2CCOCC2)c2ccc3c(ccc4c(NCCN5CCOCC5)ccnc43)c2n1 | Active | Non-Toxic | Non-Toxic | 70 to 100 | Non-Toxic | Non-Toxic | Non-Toxic | 6.12 ×10⁴ /M | Active | 8 µM | Active | Active | Non-Toxic | Active | Dose-dependent effect | 18.9 µM | Non-Toxic | Non-Toxic | inactive | 73 | selectivity ratio [20]: 11.2; CC50 at 2 h [21]: 2.4 µM; Activity (Ebolavirus [22]): Active; Activity (HeLa [23]): Toxic; Activity (Ebolavirus [24]): inactive; Activity [25]: Non-Toxic; Activity (HeLa [26]): Active; KSV (Albumin): 8.85 ×10⁴ /M; inhibition [27]: Active; Activity [28]: Non-Toxic; Activity [29]: Non-Toxic; Activity [30]: Non-Toxic
